In brackets after ≈: the same amount, converted by molar mass.
Experiments:
E6SM [1] = assay: Inhibitory activity against herpes simplex virus type 2 (HSV-2) Lyons strain.; type: functional, cell-based, Homo sapiens
Procedure, shortened: (§1)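 Confluent E6SM cell cultures were inoculated with 100 CCID50 of virus and allowed 1 h for adsorption. Residual virus was then removed, and the cells were incubated with test compound at 400, 200, 100, ... μg/mL. Viral cytopathicity was scored once it reached completion in untreated infected controls.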

Cytomegalovirus [2] = assay: Inhibitory activity against cytomegalovirus (CMV) AD 169 strain; type: functional, organism-based; details: Human betaherpesvirus 5
Procedure, shortened: (§2)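 HEL cell cultures, grown to confluence, received 100 CCID50 of virus. After 1 h adsorption, the inoculum was removed and the cultures were incubated with serial concentrations of compound (400, 200, 100, ... μg/mL).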

Human alphaherpesvirus 1 [3] = assay: Inhibition of herpes simplex virus type 1 (HSV-1) F strain; type: functional, organism-based; procedure, shortened: as §1
E6SM [4] = assay: Compound was evaluated for inhibitory activity against herpes simplex virus type 1 thymidine kinase (HSV-1 TK-) B2006 strain; NA=not active; type: functional, cell-based, Homo sapiens; procedure, shortened: as §1
Cytomegalovirus [5] = assay: Inhibitory activity against cytomegalovirus (CMV) Davis strain; type: functional, organism-based; details: Human betaherpesvirus 5; procedure, shortened: as §2
Human alphaherpesvirus 1 [6] = assay: Iactivity against herpes simplex virus type 1 (HSV-1) McIntyre strain.; type: functional, organism-based; procedure, shortened: as §1
[7] = Inhibitory activity against murine sarcoma virus induced transformation of murine C3H/3T3 embryo fibroblasts; type: functional, Mus musculus
Procedure, shortened: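 Murine C3H/3T3 embryo fibroblasts were seeded at 5 × 10⁵ cells/mL. After 24 h they were infected with 80 focus-forming units of MSV for 90–120 min at 37 °C. The medium was then replaced with fresh medium containing various compound concentrations, and transformation was examined microscopically after 6 days.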

Human alphaherpesvirus 2 [8] = assay: Inhibitory activity against herpes simplex virus type 2 (HSV-2) G strain; type: functional, organism-based; procedure, shortened: as §1
MT4 [9] = assay: Inhibitory activity of compound against human immunodeficiency virus type 1 (HIV-1) induced cytopathogenicity in MT-4 cells; NA=Not Active; type: functional, cell-based
Procedure, shortened: (§3)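 Human MT-4 cells (~4 × 10⁵ cells/mL) were infected with 100 CCID50 of HIV-1 (IIIB)/mL and seeded into wells containing compound dilutions. After 5 days at 37 °C, viable cells were counted by trypan blue exclusion in a blood cell counting chamber.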

[10] = Inhibitory activity against herpes simplex virus type 2 (HSV-2) 196 strain; type: functional; procedure, shortened: as §1
Human alphaherpesvirus 1 [11] = assay: Inhibitory activity against herpes simplex virus type 1 (HSV-1) KOS strain; type: functional, organism-based; procedure, shortened: as §1
MT4 [12] = assay: Antiviral activity against human immunodeficiency virus type 2 (HIV-2) in MT-4 cells; type: functional, cell-based
[13] = tested on: Human immunodeficiency virus 1; assay: Antiviral activity against human immunodeficiency virus type-1 (HIV-1) in MT-4 cells; type: functional, organism-based; details: Human immunodeficiency virus 1, MT4; procedure, shortened: as §3
Human alphaherpesvirus 1 [14] = assay: Inhibitory activity against herpes simplex virus type 1 (HSV-1) KOS strain.; type: functional, organism-based; procedure, shortened: as §1
Human alphaherpesvirus 2 [15] = assay: Inhibitory activity against herpes simplex virus type 2 (HSV-2) Lyons strain; type: functional, organism-based; procedure, shortened: as §1
HEL [16] = assay: Compound was evaluated for inhibitory activity against cytomegalovirus (CMV) AD 169 strain; NA=not active; type: functional, cell-based, Homo sapiens; procedure, shortened: as §2
[17] = tested on: Human immunodeficiency virus 1; assay: Inhibition of human immunodeficiency virus type 1 (HIV-1) induced cytopathogenicity in CEM cells; type: functional, organism-based; details: Human immunodeficiency virus 1, CCRF-CEM
Procedure, shortened: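 CEM cells (~3 × 10⁵ cells/mL) were infected with 100 CCID50 of HIV-1 (IIIB)/mL and plated with dilutions of compound. After 4 days at 37 °C, giant cell formation was assessed microscopically.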

[18] = tested on: Human immunodeficiency virus 2; assay: Inhibition of human immunodeficiency virus type 2 (HIV-2) induced cytopathogenicity in CEM cells; type: functional, organism-based; details: Human immunodeficiency virus 2, CCRF-CEM
HEL [19] = assay: Compound was evaluated for inhibitory activity against cytomegalovirus (CMV) Davis strain; NA=Not Active; type: functional, cell-based, Homo sapiens; procedure, shortened: as §2
Human alphaherpesvirus 1 [20] = assay: Inhibitory activity against herpes simplex virus type 1 (HSV-1) McIntyre strain; type: functional, organism-based; procedure, shortened: as §1
Vaccinia virus = assay: Inhibitory activity against vaccinia virus (VV).; type: functional, organism-based, Orthopoxvirus vaccinia
Procedure, shortened: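 Confluent E6SM cell cultures were inoculated with 100 CCID50 of virus and left for 1 h adsorption, then residual virus was removed. Cultures were incubated with test compound at serial concentrations (400, 200, 100, ... μg/mL). Virus-induced cytopathicity was scored once it reached completion in untreated infected control cultures.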

Human alphaherpesvirus 1 [21] = assay: Inhibitory activity against herpes simplex virus type 1 thymidine kinase (HSV-1 TK-) VMW 1837 strain.
HEL [22] = assay: Compound was evaluated for inhibitory activity against varicella zoster virus thymidine kinase (VZV TK+) YS strain; NA=not active; type: functional, cell-based, Homo sapiens; procedure, shortened: as §2
Human alphaherpesvirus 1 [23] = assay: Inhibitory activity against herpes simplex virus type 1 (HSV-1) F strain; type: functional, organism-based; procedure, shortened: as §1
HEL [24] = assay: Compound was evaluated for inhibitory activity against varicella zoster virus thymidine kinase (VZV TK+) OKA strain; NA=Not Active; type: functional, cell-based, Homo sapiens; procedure, shortened: as §2
HEL [25] = assay: Compound was evaluated for inhibitory activity against varicella zoster virus thymidine kinase (VZV TK-) 07/1 strain; NA=not active; type: functional, cell-based, Homo sapiens
Human alphaherpesvirus 2 [26] = assay: Inhibitory activity against herpes simplex virus type 2 (HSV-2) G strain.; type: functional, organism-based; procedure, shortened: as §1
Human alphaherpesvirus 2 [27] = assay: Inhibitory activity against herpes simplex virus type 2 (HSV-2) 196 strain.; type: functional, organism-based; procedure, shortened: as §1
[28] = tested on: Human immunodeficiency virus 1; assay: Inhibitory activity of compound against human immunodeficiency virus type 1 (HIV-1) induced cytopathogenicity in MT-4 cells; type: functional, organism-based; details: Human immunodeficiency virus 1, MT4; procedure, shortened: as §3
[29] = tested on: Human immunodeficiency virus 2; assay: Inhibitory activity against human immunodeficiency virus type 2 (HIV-2) induced cytopathogenicity in MT-4 cells; type: functional, organism-based; details: Human immunodeficiency virus 2, MT4

| Structure (SMILES) | EC50 (E6SM [1]) | EC50 (Cytomegalovirus [2]) [µg/mL] | EC50 (Human alphaherpesvirus 1 [3]) [µg/mL] | EC50 (E6SM [4]) | EC50 (Cytomegalovirus [5]) [µg/mL] | EC50 (Human alphaherpesvirus 1 [6]) | EC50 [7] [µg/mL] | EC50 (Human alphaherpesvirus 2 [8]) [µg/mL] | EC50 [10] [µg/mL] | EC50 (Human alphaherpesvirus 1 [14]) | EC50 (HEL [16]) | EC50 (Vaccinia virus) | EC50 (Human alphaherpesvirus 1 [21]) | EC50 (HEL [22]) | EC50 (Human alphaherpesvirus 1 [23]) | EC50 (HEL [24]) | EC50 (HEL [25]) | EC50 (Human alphaherpesvirus 2 [26]) | EC50 (Human alphaherpesvirus 2 [27]) | EC50 [28] [µg/mL] | further results |
| --- | --- | --- | --- | --- | --- | --- | --- | --- | --- | --- | --- | --- | --- | --- | --- | --- | --- | --- | --- | --- | --- |
| Nc1ccn(CCOCP(=O)(O)O)c(=O)n1 | Not Active | 75 (≈ 301 µM) | 300 (≈ 1200 µM) | Not Active | 70 (≈ 281 µM) | Not Active | > 200 | 300 (≈ 1200 µM) | 300 (≈ 1200 µM) |  |  |  |  |  |  |  |  |  |  |  | EC50 (MT4 [9]): Not Active; EC50 (Human alphaherpesvirus 1 [11]): 300 µg/mL (≈ 1200 µM) |
| Nc1nc(S)c2ncn(CCOCP(=O)(O)O)c2n1 |  |  |  |  |  |  | 1 (≈ 3.28 µM) |  |  |  |  |  |  |  |  |  |  |  |  |  | EC50 (MT4 [12]): 8.9 µg/mL (≈ 29.2 µM); EC50 [13]: 9.5 µg/mL (≈ 31.1 µM) |
| CCOP(=O)(O)COCCn1cnc2c(N)ncnc21 |  |  | 150 (≈ 498 µM) |  |  |  | 120 (≈ 398 µM) | 70 (≈ 232 µM) | 150 (≈ 498 µM) | Not Active | Not Active |  |  |  |  |  |  |  |  |  | EC50 (Human alphaherpesvirus 2 [15]): 150 µg/mL (≈ 498 µM); EC50 [17]: > 100 µg/mL; EC50 [18]: > 100 µg/mL; EC50 (HEL [19]): Not Active; EC50 (Human alphaherpesvirus 1 [20]): 300 µg/mL (≈ 996 µM) |
| Cc1ncnc2c1ncn2CCOCP(=O)(O)O | Not Active | 100 (≈ 367 µM) |  | Not Active | 200 (≈ 735 µM) | Not Active | > 200 |  |  | Not Active |  | Not Active | Not Active | Not Active | Not Active | Not Active | Not Active | Not Active | Not Active | > 400 |  |
| CSc1ncnc2c1ncn2CCOCP(=O)(O)O | Not Active | > 400 |  | Not Active | > 400 | Not Active | > 200 |  |  | Not Active |  | Not Active | Not Active |  | Not Active |  |  | Not Active | Not Active | > 200 | EC50 [29]: > 400 µg/mL |
| CCOP(=O)(COCCn1cnc2c(N)nc(N)nc21)OCC | Not Active |  |  | Not Active |  | Not Active | > 200 |  |  | Not Active | Not Active | Not Active | Not Active | Not Active | Not Active | Not Active | Not Active | Not Active | Not Active | > 400 | EC50 [29]: > 400 µg/mL |
